Type in all cases: cell-based
Assay [1] has as its target T1, Mas-related G-protein coupled receptor member X1 (Homo sapiens, UniProt Q96LB2). As to the kind of experiment: Agonist activity at human MrgX1 transfected in HEK293 cells by FLIPR assay. A digest of the protocol: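 Human MrgX1 stably expressed in HEK293 cells, plated at 25,000 cells/well 2 days before imaging. Cells loaded with 2 μM Fluo 4AM plus 1% Trypan Red in HBSS for 50 min at 37°C, then equilibrated 10 min at room temperature. Serial dilutions in HBSS added alongside BAM 8-22 (positive) and HBSS (negative) controls.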

The target in assay [2] is T2, Mas-related G-protein coupled receptor member X1 (Rattus norvegicus, UniProt Q8R4G1).
T2 sequence (Q8R4G1 whole entry): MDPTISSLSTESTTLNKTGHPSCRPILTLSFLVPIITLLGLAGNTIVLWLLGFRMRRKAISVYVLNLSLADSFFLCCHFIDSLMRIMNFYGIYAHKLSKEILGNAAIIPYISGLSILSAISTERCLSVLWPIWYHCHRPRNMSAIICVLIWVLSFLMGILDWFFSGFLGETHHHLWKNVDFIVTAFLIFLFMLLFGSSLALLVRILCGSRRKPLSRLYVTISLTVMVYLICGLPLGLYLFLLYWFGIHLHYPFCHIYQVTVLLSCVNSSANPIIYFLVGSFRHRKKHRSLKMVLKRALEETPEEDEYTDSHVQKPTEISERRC
As to the kind of experiment: Agonist activity at rat MrgX1 transfected in HEK293 cells by FLIPR assay. A digest of the protocol: (§1)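 Rodent Mrg receptors were transiently transfected into HEK293 or KNRK cells, which were plated at 25,000 cells/well and imaged 2 days later. Cells were loaded with 2 μM Fluo 4AM and 1% Trypan Red in HBSS for 50 min at 37°C, then held 10 min at room temperature.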

Assay [3] concerns the target T3, Mas-related G-protein coupled receptor member X1 (Mus musculus, UniProt Q8CIP3).
T3 sequence (Q8CIP3 whole entry): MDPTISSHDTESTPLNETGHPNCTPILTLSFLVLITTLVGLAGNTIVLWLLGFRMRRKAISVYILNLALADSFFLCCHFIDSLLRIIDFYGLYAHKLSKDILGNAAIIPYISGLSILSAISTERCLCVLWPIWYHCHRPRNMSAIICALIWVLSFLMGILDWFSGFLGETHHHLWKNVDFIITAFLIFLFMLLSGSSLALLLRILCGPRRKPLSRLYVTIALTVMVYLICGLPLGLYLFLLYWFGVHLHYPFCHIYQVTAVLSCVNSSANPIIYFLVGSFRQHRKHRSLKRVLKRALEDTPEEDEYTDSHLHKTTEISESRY
As to the kind of experiment: Agonist activity at mouse MrgC11 transfected in HEK293 cells by FLIPR assay. In short, it runs like this: as §1

The target in assay [4] is T1, Mas-related G-protein coupled receptor member X1. In words: Antagonist activity at human MrgX1 transfected in HEK293 cells at 200 uM by FLIPR assay.

pEC50: −log10 of the molar value. Active and inactive are the calls of the source. The rule behind the calls is not given here. Square brackets hold non-standard residues; d marks the D form. Peptide text beside a SMILES is read from it. dPhe(4-guanidino) = N=C(N)Nc1ccc(C[C@@H](N)C(=O)O)cc1; Phe(4-guanidino) = N=C(N)Nc1ccc(C[C@H](N)C(=O)O)cc1

What is called pEC50 is the EC50 on a negative log10 scale, so that one unit is a factor of ten. Lower therefore signals a high EC50.

T1 sequence (Q96LB2 whole entry): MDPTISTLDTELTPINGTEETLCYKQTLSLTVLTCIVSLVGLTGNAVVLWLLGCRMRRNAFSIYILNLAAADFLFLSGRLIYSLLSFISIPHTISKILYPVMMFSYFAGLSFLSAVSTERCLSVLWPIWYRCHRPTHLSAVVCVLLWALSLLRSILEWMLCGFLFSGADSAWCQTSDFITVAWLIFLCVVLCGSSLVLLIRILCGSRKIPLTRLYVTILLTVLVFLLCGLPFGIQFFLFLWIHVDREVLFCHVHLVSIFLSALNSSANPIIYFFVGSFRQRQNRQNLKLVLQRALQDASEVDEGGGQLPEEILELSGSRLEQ

On to `N=C(N)Nc1ccc(C[C@H](N)C(=O)N[C@@H](Cc2ccccc2)C(N)=O)cc1` (H-[Phe(4-guanidino)]-Phe-NH2), for which the pEC50 is below 4.00 in assay [1], 4.30 in assay [2] and 4.80 in assay [3].

Consider `COc1ccc(-c2ccc(C(=O)Nc3cccc(Cn4ncc(N5CCNCC5)cc4=O)c3C)cc2)cn1`, for which the pEC50 in assay [1] was 7.60; in assay [2], below 5.70; in assay [3] it was below 5.70.

Regarding `N=C(N)Nc1ccc(C[C@@H](N)C(=O)N[C@@H](Cc2ccccc2)C(N)=O)cc1` (H-[dPhe(4-guanidino)]-Phe-NH2), the results for the negative logarithm of the EC50 (pEC50) in assay [1], in assay [2] and in assay [3] were below 4.00, 6.20 and 5.90, respectively. Besides, the result in assay [4] was inactive.

Consider `N=C(N)N[C@@H]1CN[C@H](C(=O)N[C@@H](Cc2ccccc2)C(N)=O)C1`, for which the pEC50 was below 4.00 in assay [1], below 4.00 in assay [2] and 5.10 in assay [3].

For `N=C(N)N1CCC(C(N)C(=O)N[C@@H](Cc2ccccc2)C(N)=O)CC1` (some centres undefined), the figures for the pEC50 in assay [1], in assay [2] and in assay [3] were below 4.00, 5.40 and 6.10, respectively.

For `N=C(N)NC[C@@H]1CN[C@H](C(=O)N[C@@H](Cc2ccccc2)C(N)=O)C1`, the pEC50 is below 4.00 in assay [1], below 4.00 in assay [2] and 6.30 in assay [3].

(Values after ChEMBL document CHEMBL3351571, “Peptidomimetics of Arg-Phe-NH2 as small molecule agonists of Mas-related gene C (MrgC) receptors” (Bioorg Med Chem, 2014).)
